Sampled rows, rich in hits. Any-hit rate of the full collection: about 1.3%.
Tn7 DDE FP: DD(E)-Tn7 binding inhibition, primary FP screen; P02675; FP displacement of FITC-Tn7 peptide from fibrin DD(E); 0% = median of compound wells per plate; inhibition, % at 8.3 µM; actives 0.13% (n = 370,000); AID 720508;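 active = inhibition above the mean of compounds falling within the control limits plus 3 SD of them, cut at about 14% in these data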;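 also: 0% = plate median of compound wells and 100% = 10 µM Aha-Tn7 peptide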
Target sequence (P02675 whole entry, looked up): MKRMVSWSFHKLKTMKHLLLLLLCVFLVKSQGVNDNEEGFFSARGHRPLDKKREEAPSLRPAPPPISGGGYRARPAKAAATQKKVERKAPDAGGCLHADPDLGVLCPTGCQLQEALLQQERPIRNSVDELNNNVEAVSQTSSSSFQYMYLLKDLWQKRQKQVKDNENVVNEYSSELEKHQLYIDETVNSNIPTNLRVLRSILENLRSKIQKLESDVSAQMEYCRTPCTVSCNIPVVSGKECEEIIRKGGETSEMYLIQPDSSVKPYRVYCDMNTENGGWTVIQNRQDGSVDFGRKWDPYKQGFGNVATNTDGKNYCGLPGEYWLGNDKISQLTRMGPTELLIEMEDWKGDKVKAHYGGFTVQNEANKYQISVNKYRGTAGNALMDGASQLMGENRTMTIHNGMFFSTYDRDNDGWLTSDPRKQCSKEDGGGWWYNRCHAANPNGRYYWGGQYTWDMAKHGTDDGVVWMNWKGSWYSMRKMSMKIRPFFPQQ
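Measure: % inhibition scaled between sample-field median and high-control FP; Test system: human fibrin DD(E); Quantity: 2 µM final DD(E) protein; Doses: one dose, 8.3 µM nominal; Schedule: compound with protein 10 min, then 3 h after probe, room temperature; Detection: fluorescence polarization; Medium: Tris buffer with calcium and detergent, pH 7.8.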
CRFBP-R2 block: antagonists of CRF-binding protein/CRF-R2 receptor complex. HEK293 CRF-R2/CRF-BP, CRF-induced calcium fluorescence. inhibition, % at 11.8 µM. actives 0.59% (n = 350,000). AID 588475;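 active = inhibition of the ligand-induced calcium signal above about 50% at the single tested concentration, limit read from the data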
Tn6 DDE FP: disrupts Tn6 cyclic peptide binding to fibrin D-Dimer-E complex; P02675; Fibrin DD(E) TRITC-Tn6 fluorescence polarization displacement; inhibition, % at 8.3 µM; actives 0.21% (n = 370,000);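 active = inhibition above a per-campaign cutoff: mean of compounds within control limits plus 3 SD, cut at about 15% in these data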;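 also: 0% = median of all compound wells on the plate and 100% = blocking peptide control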
CRFBP-R2 agonist: agonists of human CRF-binding protein/CRF-R2 receptor complex; HEK293 CRF-R2/CRF-BP, calcium dye fluorescence (FLIPR); percent of saturating CRF peptide response; actives 0.46% (n = 350,000); activation, % at 13.2 µM; AID 588473;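 active = activation of at least 50%, plus an integration ratio under a set limit after plate pattern correction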;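 also: plate controls were neutral control wells without compound for no effect and CRF at EC100 for full effect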
DDE Tn7 confirm: confirmation of inhibitors of Tn7 binding to human fibrin DD(E); shares compounds with Tn7 DDE FP; inhibition, % at 8.3 µM; actives 5% (n = 460); FP displacement of TRITC-Tn7 peptide from DD(E); 0% set at plate's compound-well median;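 active = inhibition above the campaign cutoff, the mean of compounds within control limits plus 3 SD, cut at about 14% in these data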;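 also: 100% = median FP of high control wells holding Aha-Tn7 inhibitor peptide; displacers lower polarization since freed probe rises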
Tn7 DDE ctr: DD(E)-Tn7 binding inhibition, counter-screen; shares compounds with Tn7 DDE FP; actives 3% (n = 460); inhibition, % at 8.3 µM; fibrin DD(E), TRITC-Tn7 probe displacement, fluorescence polarization;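 active = inhibition above the cutoff, the mean of compounds lying between the control bounds plus 3 SD of those compounds, cut at about 17% in these data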;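 also: 0% = median of compound sample wells and 100% = excess unlabeled Aha-Tn7 peptide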
* = called active by the depositor; / = not tested or not shown.

SMILES | Tn7 DDE FP | CRFBP-R2 block | Tn6 DDE FP | CRFBP-R2 agonist | DDE Tn7 confirm | Tn7 DDE ctr
COc1ccc2c(CC(=O)O)cc(=O)oc2c1 | 15* | -10 | 4 | 0 | 0 | -3
Cc1cc2c(cc1C)C(c1cccc([N+](=O)[O-])c1)CC(=O)N2 (stereo not given) | 14* | -60 | -3 | 3 | 4 | -3
O=C(NC1CCN(S(=O)(=O)c2ccc(Cl)cc2)CC1)C1CCCCC1 | 14* | 5 | 3 | 1 | -1 | -6
O=c1[nH]c(-[n+]2ccc3ccccc3c2)c(/C=N/N=C(\[O-])c2ccccc2)s1 | 17* | 12 | -8 | 7 | -1 | -16
O=C(COC(=O)C1CCN(S(=O)(=O)c2ccc3c(c2)OCCO3)CC1)NC1CCCCC1 | -2 | -10 | -5 | 0 | / | /
COc1ccc(/C=C2\CCC(C3CCCC3)C2=O)c(OC)c1OC (stereo not given) | -2 | 4 | -3 | 2 | / | /
O=C1CN(C(=O)c2ccc3nc(Cc4cccc(Cl)c4)oc3c2)CCN1 | 14* | 23 | 9 | 0 | 9 | 3
NC1=[N+](Cc2ccccc2)C(Cc2ccccc2)C2C(=C3CCCCC3n3c(=O)n(-c4ccccc4)c(=O)n32)N1 (stereo not given) | 7 | / | -9 | / | / | /
O=C(COc1ccc(Oc2ccccc2)cc1)NCc1cn2ccccc2n1 | 16* | -3 | 5 | 1 | -7 | -10
COc1ccccc1NS(=O)(=O)c1cc([N+](=O)[O-])ccc1N/N=C/c1c(C)[nH]c2ccccc12 | -3 | -92 | -1 | 37 | / | /
NC(=O)COC(=O)c1ccc(-c2ccccc2)cc1 | 0 | 6 | -3 | -1 | / | /
CCCCCN1CCCCC(NC(=O)c2c(F)cccc2F)C1=O (stereo not given) | -4 | / | 0 | / | / | /
CCOc1ccc(NC(=O)CN2CCN(CC(=O)Nc3ccc4c(c3)OCCO4)CC2)cc1 | 15* | -13 | -1 | -1 | -1 | -4
COC(=O)[C@]12C[C@H](CC(=O)NCc3cccc4ccccc34)C(=O)N(CCc3ccc(OC)c(OC)c3)C1=C[C@H](COCc1ccccc1)O[C@@H]2C | 6 | / | -2 | / | / | /
Cc1cc[n+](-c2[nH]c(=O)sc2/C=N/NC([S-])=Nc2ccccc2)cc1 | 6 | -42 | -5 | 49 | / | /
Cc1cc(NS(=O)(=O)c2ccc(NC(=O)CSc3nnc(-c4ccccn4)n3Cc3ccco3)cc2)nc(C)n1 | -4 | / | -10 | / | / | /
COc1cc(C)c(S(=O)(=O)NCc2ccc3c(c2)OCO3)cc1C | 3 | 12 | -8 | -1 | / | /
CCN(CC)C(=O)CC[C@@H]1CC[C@]2(CCCN(Cc3ccccc3)C2)O1 | 9 | / | -8 | / | / | /
Cn1c(SCC(=O)Nc2ccc(S(=O)(=O)Nc3nccs3)cc2)nc2sc3c(c2c1=O)CCCC3 | -8 | / | 0 | / | / | /
CC1=CC(c2ccc(Cl)cc2)n2nc(NS(=O)(=O)c3ccc(C)cc3)nc2N1 (stereo not given) | 14* | 1 | 14 | 1 | 5 | 2
CC(C)C[C@H]1COc2cc(F)ccc2S(=O)(=O)N1C | 8 | / | 4 | / | / | /
CC1CCC(O)(C(C(=O)O)c2ccccc2)CC1 (stereo not given) | -5 | -15 | -2 | -1 | / | /
CCN(CC)c1ccc(/C=N/n2c(-c3ccccc3Br)n[nH]c2=S)cc1 | 1 | -11 | 3 | 0 | / | /
O=C1CCCC2=C1C(c1ccsc1)CC(=O)N2c1ccccc1F (stereo not given) | 15* | -5 | 4 | -1 | 1 | -2
O=C(COC(=O)c1ccc(Cl)cc1)NCC1CCCCC1 | 15* | -15 | -1 | -6 | -3 | -5
SMILES | Tn7 DDE FP | CRFBP-R2 block | Tn6 DDE FP | CRFBP-R2 agonist | DDE Tn7 confirm | Tn7 DDE ctr
Cc1ccc(-c2csc3ncnc(SCC(N)=O)c23)cc1 | 16* | 8 | 5 | -1 | 1 | -1
COc1ccc(CCN(C)C2CCCN(C(=O)Cn3cccn3)C2)cc1OC (stereo not given) | 3 | -3 | 3 | 2 | / | /
CC(C)(C(N)=O)N1CCN(c2ncc(C(F)(F)F)cc2Cl)CC1 | -4 | -16 | -5 | 3 | / | /
COc1ccc(N=Nc2nc3ccc(Br)cc3n2C)cc1 | 55* | -14 | 6 | 33 | 2 | 0
O=C(CSc1nc2ccc(Nc3nc(N4CCOCC4)nc(N4CCOCC4)n3)cc2s1)Nc1ccccc1F | 16* | 6 | 9 | 1 | 5 | -10
C[C@@H]1[C@@H](O)C[C@@]2(C[C@H](O)c3cc(Cl)cc(Cl)c3O2)O[C@H]1c1ccccc1Cl | -10 | / | -3 | / | / | /
COc1ccc(OC)c(/C=C/C(=O)OCC(=O)Nc2nnc(-c3ccccc3)o2)c1 | 14* | 1 | 1 | -4 | 7 | 1
NC(=O)c1cc2ccccc2oc1=NCc1ccccc1 | -4 | -31 | -6 | 2 | / | /
Cc1ccc(-n2c(Cc3cccs3)nnc2SCC(=O)Nc2ccc(OCc3ccccc3)cc2)cc1 | 3 | / | -6 | / | / | /
N#CC1=C(N)C(C#N)(C#N)[C@H](c2c(F)cccc2F)[C@H]2CC3(CC=C12)OCCO3 | 16* | -43 | -1 | 22 | -2 | -10
COc1ccc(C(C)(C)C)cc1NC(=O)c1cncc(Br)c1 | 16* | -45 | 5 | 0 | 1 | -1
O=C1CCC/C(=N/NC(=O)c2sc3ccccc3c2Cl)C1 | 44* | -57 | -2 | 53* | -5 | -5
O=C(CNS(=O)(=O)c1cccs1)NCCc1ccc(Cl)cc1 | 0 | 56* | -14 | -2 | / | /
Cc1cc2ncn(S(=O)(=O)N3CCCCC3)c2cc1C | 14* | -38 | 1 | -3 | -1 | -4
Cc1ccc(NC(=S)NCc2ccc(Cl)cc2)c(OC(F)F)c1 | 14* | -7 | 7 | 1 | 11 | 0
CN(C)c1ccc(C(=O)/C=C/c2cccnc2)cc1 | -6 | 4 | -2 | -2 | / | /
CCOC(=O)Cn1nc(-c2ccc(F)cc2)oc1=O | 14* | 14 | 2 | 0 | 0 | -1
C=C(C)C1CC=C(C)/C(=N/NC(=O)c2ccc(NC(=O)CCC)cc2)C1 (stereo not given) | 14* | -2 | 6 | -3 | 8 | 3
COCCN(C(=O)c1ccc(-c2ccc([N+](=O)[O-])cc2)o1)c1c(N)n(CC(C)C)c(=O)[nH]c1=O | 14* | 2 | 0 | 0 | 5 | 2
CC(C)c1nnc(N2C(=O)C(O)=C(C(=O)c3cccs3)C2c2ccccc2)s1 (stereo not given) | 30* | -217 | -6 | 196* | 3 | 0
Cn1c(=O)oc2ccc(S(=O)(=O)Nc3ccc(Cl)cc3[N+](=O)[O-])cc21 | 6 | / | 0 | / | / | /
